# Bioassay records deposited in PubChem BioAssay by Broad Institute.
# SIRT5 block – blocks human SIRT5 desuccinylation of peptide; Q9NXA8; Purified SirT5, succinyl-peptide AMC, trypsin-coupled fluorescence; inhibition, % at 15 µM; 330,000 tested, 1.1% active; in the data active means inhibition above about 15%
# S100A4 MyoIIA – blocks human S100A4 binding to myosin IIA peptide | S100A4/TAMRA-MyoIIA peptide fluorescence polarization | P26447 | inhibition, % at 10.7 µM | 360,000 tested, 0.14% active;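 active means mean inhibition of at least 70% across replicates, with every replicate also reaching that level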
#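 Material: S100A4 monomer protein / Buffer or medium: 50 mM HEPES pH 7.2, 10 mM CaCl2, 100 mM KCl / Times: 5 min incubation before reading / Benchmarks: neutral control DMSO, positive control TFP / Reagent: labelled myosin peptide probe, 5 nM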
# E-sel inducer – induces E-selectin expression in human endothelial cells. HUVEC E-selectin immunofluorescence imaging; normalized: neutral wells 0, TNF-alpha wells 100. AID 686992. activation, % at 7.58 µM. 260,000 tested, 0.37% active;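 active means mean E-selectin-positive cell signal at least 10% of the positive control, reached in at least 60% of replicates, without over 20% cell loss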
# Target sequence (P16581 whole entry, looked up): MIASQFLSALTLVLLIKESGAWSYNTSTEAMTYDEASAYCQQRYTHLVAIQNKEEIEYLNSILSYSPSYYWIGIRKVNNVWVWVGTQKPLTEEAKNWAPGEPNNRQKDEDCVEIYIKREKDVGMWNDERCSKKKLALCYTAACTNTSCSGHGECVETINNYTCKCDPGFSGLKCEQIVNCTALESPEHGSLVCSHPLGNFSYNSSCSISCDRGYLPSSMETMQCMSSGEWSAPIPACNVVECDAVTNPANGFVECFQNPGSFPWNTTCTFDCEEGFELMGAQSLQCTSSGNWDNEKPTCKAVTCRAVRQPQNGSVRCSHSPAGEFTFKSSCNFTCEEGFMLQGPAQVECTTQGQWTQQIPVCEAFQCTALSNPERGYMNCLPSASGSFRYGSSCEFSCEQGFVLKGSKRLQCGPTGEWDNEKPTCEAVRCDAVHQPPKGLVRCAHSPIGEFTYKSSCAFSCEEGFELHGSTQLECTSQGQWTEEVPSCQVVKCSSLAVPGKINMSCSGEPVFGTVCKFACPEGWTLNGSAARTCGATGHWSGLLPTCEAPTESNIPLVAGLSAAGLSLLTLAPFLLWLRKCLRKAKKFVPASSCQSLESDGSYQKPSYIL
#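 material = human umbilical vein endothelial cells (HUVEC), E-selectin induction | quantity = 3,000 cells/well | medium = EGM-2 growth medium on 0.1% gelatin-coated wells | technique = immunofluorescence imaging | read-out basis = % PE-positive cells | control set = TNF-alpha positive control, DMSO neutral control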
# miR-122 sensor – inhibitors of miR-122 in Huh7 cells; Huh7 miR-122 Renilla luciferase sensor, 48 h; neutral wells = 0, positive control = 100; activation (reporter increase), % at 12.5 µM; 340,000 tested, 0.3% active;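 active means mean replicate activation score at least 90 and every replicate individually at or above 90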;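 further: higher luciferase means less miR-122 activity so hits act as miR-122 inhibitors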
# FGF22 binding – shifts melting point of recombinant human FGF22; Q9HCT0; recombinant FGF22 thermal shift, SYPRO orange fluorescence; percent of sucrose octasulfate shift, DMSO zero; activity (Tm shift, normalised), % at 9.99 µM; 340,000 tested, 1.5% active; AID 651658;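 active means mean Tm shift, scaled 0 neutral to 100 positive control, at about 1.3% or above, every replicate too, limit read from the data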
# The depositor's hits bear a star; nt = no result given; ! = a repeat was not active; [ ] = dose if it differs, or a comment. Hits are enriched below; roughly 2.5% of the tested compounds scored in any of these assays.
SMILES,SIRT5 block,S100A4 MyoIIA,E-sel inducer,miR-122 sensor,FGF22 binding
Cn1cnc(S(=O)(=O)N2CCCCN3[C@H](CO)[C@H](c4ccc(C#CC5CC5)cc4)[C@H]3C2)c1,nt,nt,nt,14[16.7 µM],nt
C[C@H](CO)N1C[C@H](C)[C@H](CN(C)Cc2ccc(-c3ccccc3)cc2)Oc2ccc(NC(=O)CCCCCC(=O)Nc3ccccc3N)cc2C1=O,23*,0,18,nt,0
CC1(C)COC2(OC1)C(=O)N(CN1CCOCC1)c1ccccc12,-4,-5,-1,-1,43*
O=C(N/N=C/c1ccc2c(c1)OCO2)c1cc(-c2ccc(F)cc2)nc2ccccc12,0,-2,1,-7,0
CCCNC(=O)[C@H]1[C@H](CO)[C@H]2Cn3c(ccc(C4=CCCC4)c3=O)[C@@H]1N2S(C)(=O)=O,nt,nt,0,5[16.7 µM],nt
C[C@H]1CCCCO[C@@H](CN(C)Cc2ccc(C(F)(F)F)cc2)[C@@H](C)CN([C@@H](C)CO)C(=O)c2cc(NS(=O)(=O)c3ccc(F)cc3)ccc2O1,20*,-19,0,-7[16.7 µM],-1
CCOc1ccc(S(=O)(=O)/N=C(/Nc2ccc(C)c(S(=O)(=O)N3CCOCC3)c2)c2ccccc2)cc1,5,-7,nt,107*,0
COc1ccc2c3c(n(C)c2c1)[C@@H](CO)N(C(=O)Cc1ccccc1)CC31CCN(C(=O)Cc2ccccc2)CC1,3,4,0,nt,0
CN(C)CC(=O)N[C@H]1CC[C@@H](CCn2cc(CN(C)C)nn2)O[C@@H]1CO,0,12,-1,nt,0
C[C@@H]1CCCCO[C@H](CN(C)Cc2ccc(C(=O)O)cc2)[C@H](C)CN([C@H](C)CO)C(=O)c2cc(NC(=O)NC3CCCCC3)ccc2O1,-2,2,0,5[16.7 µM],0
C[C@H](CO)N1C[C@H](C)[C@@H](CN(C)S(=O)(=O)c2ccc3ccccc3c2)OCc2cnnn2CCCC1=O,21*!,-3,-1,-4,0
O=C(Cn1nc(-c2ccccc2)ccc1=O)Nc1ccc(NC(=O)c2ccccn2)cc1,0,1,nt,nt,44*
Cc1cc(C)n2cc(CSc3nncn3C)nc2n1,-7,0,nt,nt,43*
O=C(O)C1Nc2c(Cl)cc(Cl)c(Cl)c2C2C=CCC12 (stereo not given),22*,-24,nt,-2,0
COc1ccc(S(=O)(=O)N(C)C[C@H]2OCCCC[C@@H](C)Oc3ccc(NC(=O)Nc4ccc5c(c4)OCO5)cc3C(=O)N([C@@H](C)CO)C[C@H]2C)cc1,6,-15,0,-6[16.7 µM],0
CCC(=O)N1CC2(C1)CN(C(=O)NC1CCCC1)[C@H](CO)c1c2c2ccc(OC)cc2n1C,-6,8,0,nt,0
CCCNC(=O)[C@@H]1[C@@H](CO)[C@@H]2Cn3c(ccc(/C=C/c4ccccc4)c3=O)[C@H]1N2C(=O)c1cccnc1,-85,-4,0,7[16.7 µM],0
Cc1cccc(OCC(=O)Nc2cccc(C(=O)NCC(C)C)c2)c1,nt,nt,nt,6,nt
O=C(CC1CC1)N1CC2(C1)[C@H](c1ccccc1)[C@@H](CO)N2Cc1ccc(F)cc1,1,10,0,nt,0
CCCC(=O)N1CC2(C1)CN(C(=O)CC)[C@@H](CO)c1c2c2ccc(OC)cc2n1C,-5,4,0,nt,0
CCCN(C)C[C@@H]1Oc2ncc(-c3ccccc3)cc2C(=O)N([C@H](C)CO)C[C@H]1C,nt,nt,nt,-12[16.7 µM],nt
CCCN1[C@@H]2c3ccc(-c4ccc(OC)cc4)c(=O)n3C[C@@H]2[C@@H](CO)[C@@H]1C(=O)N(C)C,-4,19,0,12[16.7 µM],0
C[C@H]1CN([C@@H](C)CO)C(=O)c2cc(NC(=O)Nc3ccccc3)ccc2O[C@@H]1CN(C)C(=O)Nc1ccc2c(c1)OCO2,nt,nt,0,5[16.7 µM],nt
O=C(N/N=C/c1cc(Br)cs1)C(O)c1ccccc1 (stereo not given),-2,1,nt,46,0
C[C@H](CO)N1C[C@H](C)[C@@H](CN(C)S(=O)(=O)c2ccc(F)cc2)Oc2cc(C#Cc3ccc(F)cc3)ccc2S1(=O)=O,23*,-14,0,8[16.7 µM],0
SMILES,SIRT5 block,S100A4 MyoIIA,E-sel inducer,miR-122 sensor,FGF22 binding
CC1(C)CC(=O)C2=C(C1)NC1=C(C(=O)c3ccccc31)C2c1ccccc1 (stereo not given),-3,-5,2,nt,0
C[C@H]1CN([C@@H](C)CO)C(=O)c2cc(NC(=O)CCCCCC(=O)Nc3ccccc3N)ccc2O[C@H]1CN(C)Cc1ccc(Oc2ccccc2)cc1,17*,-10,0,nt,nt
Cn1cc(CC(=O)Nc2cccc(C#N)c2)c2ccccc21,nt,nt,nt,138*,nt
C=CCNc1nc(Nc2ccc([N+](=O)[O-])cc2)nc(OC)n1,nt,nt,nt,0,nt
CCOc1ccc(NC(=O)C2=C(C)C(=O)OC23CCC(C)CC3)cc1 (stereo not given),-2,-8,1,-7,0
C[C@H](CO)N1C[C@H](C)[C@@H](CN(C)CC2CCCCC2)Oc2c(NC(=O)C3CC3)cccc2C1=O,-6,-2,0,114*![16.7 µM],0
Cc1cccc(C)c1NC(=O)C1=C(O)c2sccc2N(C)S1(=O)=O,21*,19,nt,nt,0
CC(C)C[C@H]1CN(CCCC[C@@H]2CNC(=O)C(=O)N2Cc2ccccc2)C(=O)C(=O)N1Cc1ccccc1,-1,90*,nt,nt,0
CC(=O)c1cc(-c2ccccc2)n(CCC(=O)NC2CCCC2)c1C,-3,-6,nt,-9,44*
CC(Oc1ccccc1)c1ccnc2nc(N3CCOCC3)nn12 (stereo not given),-4,0,0,-8,43*
O=C(Nc1ccc(C(F)(F)F)cc1)N[C@@H]1CC[C@@H](CC(=O)N2CCCCC2)O[C@H]1CO,1,-4,0,nt,0
CC(=O)c1ccc(OCc2cn(CC(=O)c3ccc(O)cc3)nn2)c(C)c1,1,0,-3,-1,1
CC12C=CC3(O1)C(C(=O)N1CCCOC13)C2C(=O)O (stereo not given),1,-1,nt,0,43*
O=C(COc1ccc2c(c1)C(=O)CC1(CCCCC1)O2)NCc1ccccn1,nt,nt,nt,-3,nt
Cc1ccc(O)c(NC(=S)NC(=O)/C=C/c2ccccc2)c1,1,1,0,3,0
C[C@H](CO)N1C[C@H](C)[C@H](CN(C)C)Oc2ccc(NC(=O)CCCCCC(=O)Nc3ccccc3N)cc2C1=O,5,-7,5,nt,0
Cc1cc2ccccc2n1CCNC(=O)Cc1cccc2ccccc12,2,73*,nt,nt,0
O=C(NCC(F)(F)F)[C@@H]1[C@@H](CO)[C@@H]2Cn3c(cccc3=O)[C@@H]2N1C(=O)C1CCC1,1,10,0,-4[16.7 µM],0
